Assay outcomes: PubChem, Johns Hopkins Ion Channel Center
This is a sample that favours compounds with a hit; in the whole collection about 3% have one here.
TRPC6 act: mouse TRPC6 channel activators, primary screen, cell-based, HEK293, membrane potential dye; Short transient receptor potential channel 6 (Mus musculus), Q61143; HEK293-TRPC6 membrane potential dye fluorescence; hits give high values; B-score at 10 µM; hit rate 0.13% among 310,000; AID 2550, 2010;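 active = B-score of the integrated fluorescence ratio above library mean plus 3 SD, and starting fluorescence ratio within library mean plus 5 SD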;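 note: higher score means more depolarization so channel activation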
TRPC4 potent: positive allosteric modulators of TRPC4, primary screen, cell-based, mouse TRPC4beta, HEK293 mu-opioid, Fluo-4 calcium | B-score at 10 µM | hit rate 0.42% among 310,000 | DAMGO EC20, Fluo-4 Ca2+ flux; hits give high values;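 active = B-score of calcium response area above 5 SD of library B-scores, with initial fluorescence ratio within 5 SD of library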;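 note: B-score of integrated fluorescence ratio over time as area under calcium response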
Target sequence (Q9QUQ5 whole entry, looked up): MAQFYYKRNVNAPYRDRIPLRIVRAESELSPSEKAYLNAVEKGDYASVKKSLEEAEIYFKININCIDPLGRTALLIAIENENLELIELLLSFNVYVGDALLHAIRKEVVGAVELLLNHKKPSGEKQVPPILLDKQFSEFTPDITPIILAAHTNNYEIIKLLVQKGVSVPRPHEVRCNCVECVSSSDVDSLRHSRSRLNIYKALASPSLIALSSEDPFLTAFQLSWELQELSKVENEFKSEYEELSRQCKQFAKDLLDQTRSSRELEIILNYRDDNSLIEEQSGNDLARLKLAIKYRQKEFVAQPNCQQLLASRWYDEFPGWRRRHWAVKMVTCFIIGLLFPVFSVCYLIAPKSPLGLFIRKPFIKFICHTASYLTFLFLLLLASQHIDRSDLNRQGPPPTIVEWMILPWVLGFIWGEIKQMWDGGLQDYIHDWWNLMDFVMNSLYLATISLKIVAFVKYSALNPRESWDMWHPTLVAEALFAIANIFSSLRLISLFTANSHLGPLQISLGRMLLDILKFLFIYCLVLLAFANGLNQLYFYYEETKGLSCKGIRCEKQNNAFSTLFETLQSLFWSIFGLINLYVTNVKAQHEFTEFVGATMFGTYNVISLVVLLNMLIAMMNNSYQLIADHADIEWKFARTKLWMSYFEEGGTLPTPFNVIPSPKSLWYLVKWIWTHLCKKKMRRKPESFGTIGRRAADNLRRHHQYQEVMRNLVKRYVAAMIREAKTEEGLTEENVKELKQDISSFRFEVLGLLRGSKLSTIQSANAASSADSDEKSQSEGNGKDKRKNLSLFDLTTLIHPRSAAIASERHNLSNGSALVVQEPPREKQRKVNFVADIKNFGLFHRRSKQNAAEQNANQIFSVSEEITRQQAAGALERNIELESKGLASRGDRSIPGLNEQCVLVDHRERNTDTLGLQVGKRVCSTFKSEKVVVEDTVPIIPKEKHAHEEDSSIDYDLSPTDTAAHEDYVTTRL
Kir21 block: inhibitors of mouse Kir2.1 inward-rectifier potassium channel; HEK293-Kir2.1, FluxOR thallium flux fluorescence; hits give low values; B-score at 10 µM; hit rate 0.85% among 310,000; AID 1672, 2009;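 active = fluorescence ratio B-score at or below minus 3 SD of library scores, with starting-brightness B-score within 2 SD, cut at about -4.2 in these data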;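 note: channel flux triggered by added potassium and thallium sulfate stimulus; B-score of peak minus minimum fluorescence over baseline after thallium stimulus; more negative B-score means stronger Kir2.1 block with less thallium influx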
TRPC6 inhibitor: mouse TRPC6 channel inhibitors, primary screen, cell-based, HEK293, membrane potential dye; hit rate 1.1% among 310,000; AID 2553, 2010; ACh-evoked depolarization; hits give low values; Short transient receptor potential channel 6 (Mus musculus), Q61143; B-score at 10 µM;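 active = B-score under library mean minus 3 SD, initial fluorescence not abnormally high, positive integrated signal ratio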;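 note: B-score derived from integrated fluorescence ratio over the kinetic read; more negative B-score means stronger inhibition of depolarization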
TRPC4 block: inhibitors of mouse TRPC4 channel, primary screen, Fluo4 calcium, HEK293 TRPC4beta/mu-opioid cells; Short transient receptor potential channel 4 (Mus musculus), Q9QUQ5; DAMGO-evoked Fluo4 calcium flux; hits give low values; B-score at 10 µM; hit rate 0.39% among 300,000;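 active = B-score over 3 SD under the library average, no early fluorescence shift, positive overall ratio signal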
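Signal: kinetic Fluo4 fluorescence imaging of calcium influx. Material: stable TRPC4beta/mu-opioid receptor HEK293 cells. Probe or stimulus: DAMGO in two steps, submaximal then maximal.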
TRPC4 act: activators of mouse TRPC4 channel, primary screen, Fluo4 calcium, HEK293 TRPC4beta/mu-opioid cells; Short transient receptor potential channel 4 (Mus musculus), Q9QUQ5; hit rate 0.49% among 310,000; AID 2237, 2010; Fluo4 calcium fluorescence; hits give high values; B-score at 10 µM;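 active = B-score above 5 SD of library B-scores, and initial fluorescence ratio not above library mean plus 5 SD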;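 note: positive B-score marks a calcium rise read as TRPC4 activation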
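Test system: HEK293 cells stably co-expressing mouse TRPC4beta and mu-opioid receptor | Schedule: Fluo4 dye loading 45 min at room temperature, 110 s recording | Measured by: Kinetic Fluo4 calcium fluorescence, 5 s baseline at 1 Hz | Evaluation: B score of integrated ratio | Controls: Buffer (low) and maximal DAMGO (high)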
* hit, by the source's call.

Results for O=C1NCN(c2ccccc2)C12CCN(CCCC(c1ccc(F)cc1)c1ccc(F)cc1)CC2 ?
TRPC6 act: inactive; TRPC4 potent: inactive; Kir21 block: -0.15; TRPC6 inhibitor: inactive; TRPC4 block: inactive; TRPC4 act: 116*

Results for O=C(C1CC1)N1CCN(c2ccnc3cc(Cl)ccc23)CC1 ?
TRPC6 act: inactive; TRPC4 potent: inactive; Kir21 block: -0.65; TRPC6 inhibitor: inactive; TRPC4 block: inactive; TRPC4 act: inactive

What do the screens show for `CCOc1ccccc1NC(=O)Nc1ccc2c(c1)OCO2`?
TRPC6 act: inactive; TRPC4 potent: inactive; Kir21 block: -0.25; TRPC6 inhibitor: inactive; TRPC4 block: inactive; TRPC4 act: inactive

How did COCc1c(C#N)c(NCCc2ccccc2)nc(C)c1[N+](=O)[O-] do in these assays?
TRPC6 act: inactive; TRPC4 potent: inactive; Kir21 block: 1.5; TRPC6 inhibitor: inactive; TRPC4 block: inactive; TRPC4 act: inactive

Results for c1ccc(Cn2c3ccccc3c3nnc(SCCN4CCCCC4)nc32)cc1 ?
TRPC6 act: inactive; TRPC4 potent: inactive; Kir21 block: -3.1; TRPC6 inhibitor: inactive; TRPC4 block: inactive; TRPC4 act: inactive

How did COc1cc2c(ccc3cc(OC)c(OC)c(O)c32)cc1O do in these assays?
TRPC6 act: inactive; TRPC4 potent: inactive; Kir21 block: -1.6; TRPC6 inhibitor: inactive; TRPC4 block: inactive; TRPC4 act: inactive

How did CCn1nc([N+](=O)[O-])c(C(C#N)c2nc3cc(C(F)(F)F)ccc3s2)c(Cl)c1=O (stereo unspecified) do in these assays?
TRPC6 act: inactive; TRPC4 potent: inactive; Kir21 block: -5.5*; TRPC6 inhibitor: -11*; TRPC4 block: inactive; TRPC4 act: inactive

Results for COc1ccccc1C(C)Nc1nc(-c2cccnc2)nc2ccccc12 (stereo unspecified) ?
TRPC6 act: inactive; TRPC4 potent: inactive; Kir21 block: 1.6; TRPC6 inhibitor: inactive; TRPC4 block: inactive; TRPC4 act: inactive

Results for CC(Oc1cccc(Cl)c1)C(=O)Nc1cc(S(=O)(=O)N2CCOCC2)ccc1N1CCCCC1 (stereo unspecified) ?
TRPC6 act: inactive; TRPC4 potent: inactive; Kir21 block: 2.4; TRPC6 inhibitor: inactive; TRPC4 block: inactive; TRPC4 act: inactive

What do the screens show for `CN(C)S(=O)(=O)c1ccc(C(=O)NCc2nnc(SCC(=O)Nc3ccc(F)cc3)n2-c2ccc(F)cc2)cc1`?
TRPC6 act: inactive; TRPC4 potent: inactive; Kir21 block: 0.91; TRPC6 inhibitor: inactive; TRPC4 block: inactive; TRPC4 act: inactive

Results for NC(=O)c1ccc(NC(=O)COc2cccc3ccccc23)cc1 ?
TRPC6 act: inactive; TRPC4 potent: inactive; Kir21 block: 0.17; TRPC6 inhibitor: inactive; TRPC4 block: inactive; TRPC4 act: inactive

How did Cc1ccnc(NC(=O)COC(=O)C23CC4CC(CC(C4)C2)C3)n1 do in these assays?
TRPC6 act: inactive; TRPC4 potent: 35*; Kir21 block: -1.1; TRPC6 inhibitor: inactive; TRPC4 block: inactive; TRPC4 act: inactive

Results for CCCCCc1cc(=O)oc2c(C(CCN3CCCC(C)C3)c3ccc(N(C)C)cc3)c(OC)cc(OC)c12 (stereo unspecified) ?
TRPC6 act: inactive; TRPC4 potent: inactive; Kir21 block: -0.12; TRPC6 inhibitor: inactive; TRPC4 block: inactive; TRPC4 act: inactive

How did CCn1c(CSc2nc3ccccc3s2)nnc1SCC(N)=O do in these assays?
TRPC6 act: inactive; TRPC4 potent: inactive; Kir21 block: 0.61; TRPC6 inhibitor: inactive; TRPC4 block: inactive; TRPC4 act: inactive

How did CN(C)S(=O)(=O)c1cccc(COC(=O)c2ccc(Cl)cc2O)c1 do in these assays?
TRPC6 act: inactive; TRPC4 potent: 17*; Kir21 block: 1.4; TRPC6 inhibitor: inactive; TRPC4 block: inactive; TRPC4 act: inactive

Results for N=c1c2c(-c3ccccc3)c(-c3ccccc3)n(Cc3ccccc3)c2ncn1CCO ?
TRPC6 act: inactive; TRPC4 potent: inactive; Kir21 block: -8.6*; TRPC6 inhibitor: inactive; TRPC4 block: inactive; TRPC4 act: inactive

Results for CC(C)CCNCC(O)CON=C1c2ccccc2-c2ccccc21 (stereo unspecified) ?
TRPC6 act: inactive; TRPC4 potent: inactive; Kir21 block: -4.5*; TRPC6 inhibitor: inactive; TRPC4 block: inactive; TRPC4 act: 66*

Results for COc1ccc(CCNC(=O)COc2cccc3c2OC(C)(C)C3)cc1OC ?
TRPC6 act: inactive; TRPC4 potent: inactive; Kir21 block: -5.8*; TRPC6 inhibitor: inactive; TRPC4 block: inactive; TRPC4 act: inactive

Results for COc1ccc(Br)c(C(=O)NC2CCCC2)c1 ?
TRPC6 act: inactive; TRPC4 potent: inactive; Kir21 block: 0.22; TRPC6 inhibitor: inactive; TRPC4 block: inactive; TRPC4 act: inactive

Results for CCCc1nc(NCCO)c(C#N)c2c1CCCC2 ?
TRPC6 act: inactive; TRPC4 potent: inactive; Kir21 block: 0.09; TRPC6 inhibitor: inactive; TRPC4 block: inactive; TRPC4 act: inactive

What do the screens show for `CCc1ccc(CSc2nccn2-c2ccccc2)cc1`?
TRPC6 act: inactive; TRPC4 potent: inactive; Kir21 block: -4.9*; TRPC6 inhibitor: inactive; TRPC4 block: inactive; TRPC4 act: inactive

Results for COc1cc(CNCc2cccs2)ccc1OCC(=O)NC(C)(C)C ?
TRPC6 act: inactive; TRPC4 potent: inactive; Kir21 block: 0.18; TRPC6 inhibitor: inactive; TRPC4 block: inactive; TRPC4 act: inactive

What do the screens show for `O=C(OC1C2CCC1C1CN(CCc3ccccc3)CC12)c1ccccc1` (stereo unspecified)?
TRPC6 act: inactive; TRPC4 potent: inactive; Kir21 block: -7.4; TRPC6 inhibitor: inactive; TRPC4 block: -6*; TRPC4 act: inactive

Results for CCN1CCN(CCNC(=O)c2ccc(/C=C3/Sc4ccccc4N(Cc4cccc(Cl)c4)C3=O)cc2)CC1 ?
TRPC6 act: inactive; TRPC4 potent: inactive; Kir21 block: -5.1*; TRPC6 inhibitor: inactive; TRPC4 block: inactive; TRPC4 act: inactive
